Values after ≈ are worked out from the molar mass of the structure shown.
How the values were obtained:
[1] = system: MT4; test: In vitro for cytotoxicity in MT-4 lymphocytes in the absence of HIV infection.; format: functional; details: Homo sapiens
Procedure, shortened: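 Uninfected MT-4 lymphocytes were cultured with compound. CC50 is the concentration at which 50% of cells remain viable.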

[2] = target: Human immunodeficiency virus type 1 protease (Human immunodeficiency virus 1, UniProt Q72874); test: Inhibition of purified recombinant HIV-1 protease in a fluorogenic assay
Procedure, shortened: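 Purified recombinant HIV-1 protease, with cleavage of the fluorogenic substrate DABCYL-[…]-Pro-Ile-Val-Gln-EDANS as read-out. Value is the inhibitor concentration giving 50% inhibition of protease activity.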

[3] = system: Human immunodeficiency virus 1; test: In vitro for inhibition of cytopathic effect of HIV-1 3B in MT-4 lymphocytes.; format: functional, organism-based
Procedure, shortened: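 MT-4 lymphocytes were infected with HIV-1 3B at an MOI of either 0.001 or 0.032 tissue culture infective dose per cell. EC50 is the concentration preventing 50% of viral cytopathic effect, from a single triplicate assay. No effect means no activity up to 100 μM or up to the cytotoxic concentration.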

[4] = Estimated solubility (buffer pH 7.4); format: ADME; details: read-out: S
Procedure, shortened: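 Solubility was estimated in pH 7.4 phosphate buffer.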

Row | Structure (SMILES) | IC50 [2] | EC50 [3] | solubility [4] | CC50 [1]
1 | CC(C)[C@H](NC(=O)OCC1CCCCN1C)C(=O)N[C@@H](Cc1ccccc1)[C@@H](O)[C@H](Cc1ccccc1)NC(=O)[C@H](NC(=O)OCc1ccccc1)C(C)C (stereo partly specified) | 0.063 µM | – | 19 µg/mL (≈ 25.1 µM) | –
2 | CC(C)[C@H](NC(=O)/C=C/c1cccnc1)C(=O)N[C@@H](Cc1ccccc1)[C@@H](O)[C@@H](O)[C@H](Cc1ccccc1)NC(=O)[C@H](NC(=O)/C=C/c1cccnc1)C(C)C | 0.0053 µM | 6.2 µM | 23 µg/mL (≈ 30.2 µM) | > 100 µM
3 | CC(C)[C@H](NC(=O)N(C)Cc1ccccn1)C(=O)N[C@@H](Cc1ccccc1)[C@@H](O)[C@H](O)[C@H](Cc1ccccc1)NC(=O)[C@H](NC(=O)N(C)Cc1ccccn1)C(C)C | < 0.001 µM | 0.27 µM | 197 µg/mL (≈ 248 µM) | > 100 µM
4 | CC(C)[C@H](NC(=O)N(C)Cc1nc2ccccc2[nH]1)C(=O)N[C@@H](Cc1ccccc1)[C@H](O)[C@H](O)[C@H](Cc1ccccc1)NC(=O)[C@H](NC(=O)N(C)Cc1nc2ccccc2[nH]1)C(C)C | < 0.001 µM | 1.9 µM | 18 µg/mL (≈ 20.6 µM) | 31 µM
5 | CC(C)[C@H](NC(=O)CN1CCOCC1)C(=O)N[C@@H](Cc1ccccc1)[C@@H](O)[C@@H](O)[C@H](Cc1ccccc1)NC(=O)[C@H](NC(=O)CN1CCOCC1)C(C)C | 0.0075 µM | – | – | –
6 | CC(C)[C@H](NC(=O)N(C)Cc1nc2ccccc2[nH]1)C(=O)N[C@@H](Cc1ccccc1)[C@@H](O)[C@H](O)[C@H](Cc1ccccc1)NC(=O)[C@H](NC(=O)N(C)Cc1nc2ccccc2[nH]1)C(C)C | < 0.001 µM | 1.7 µM | 6.6 µg/mL (≈ 7.56 µM) | 27 µM
7 | CC(C)[C@H](NC(=O)N(C)Cc1ccccn1)C(=O)N[C@@H](Cc1ccccc1)[C@H](O)[C@H](O)[C@H](Cc1ccccc1)NC(=O)[C@H](NC(=O)N(C)Cc1ccccn1)C(C)C | < 0.001 µM | 0.17 µM | 3.6 µg/mL (≈ 4.53 µM) | > 100 µM
8 | CC(C)[C@H](NC(=O)/C=C/c1ccccn1)C(=O)N[C@@H](Cc1ccccc1)[C@@H](O)[C@@H](O)[C@H](Cc1ccccc1)NC(=O)[C@H](NC(=O)/C=C/c1ccccn1)C(C)C | < 0.001 µM | 1.1 µM | 6.8 µg/mL (≈ 8.94 µM) | > 100 µM
9 | CC(C)[C@H](NC(=O)NCc1ccccn1)C(=O)N[C@@H](Cc1ccccc1)C(O)[C@H](Cc1ccccc1)NC(=O)[C@H](NC(=O)NCc1ccccn1)C(C)C (stereo partly specified) | 0.01 µM | 6.1 µM | 53 µg/mL (≈ 71.9 µM) | > 100 µM
10 | CC(C)[C@H](NC(=O)N(C)Cc1ccccn1)C(=O)N[C@@H](Cc1ccccc1)[C@H](O)[C@@H](O)[C@H](Cc1ccccc1)NC(=O)[C@H](NC(=O)N(C)Cc1nccs1)C(C)C | < 0.001 µM | 0.22 µM | 10.9 µg/mL (≈ 13.6 µM) | > 100 µM
11 | CC(C)[C@H](NC(=O)c1cc2ccccc2[nH]1)C(=O)N[C@@H](Cc1ccccc1)C(O)[C@H](Cc1ccccc1)NC(=O)[C@H](NC(=O)c1cc2ccccc2[nH]1)C(C)C (stereo partly specified) | 0.0012 µM | 8.9 µM | – | 58 µM
12 | CC(C)[C@H](NC(=O)N(C)CCc1ccccn1)C(=O)N[C@@H](Cc1ccccc1)[C@@H](O)[C@H](O)[C@H](Cc1ccccc1)NC(=O)[C@H](NC(=O)N(C)CCc1ccccn1)C(C)C | 0.0052 µM | 4.2 µM | 66 µg/mL (≈ 80.2 µM) | 61 µM
13 | CC(C)[C@H](NC(=O)OCCN1CCOCC1)C(=O)N[C@@H](Cc1ccccc1)C(O)[C@H](Cc1ccccc1)NC(=O)[C@H](NC(=O)OCCN1CCOCC1)C(C)C (stereo partly specified) | 0.18 µM | – | 273 µg/mL (≈ 349 µM) | –
14 | CC(C)[C@H](NC(=O)N(C)Cc1cccnc1)C(=O)N[C@@H](Cc1ccccc1)[C@@H](O)[C@@H](O)[C@H](Cc1ccccc1)NC(=O)[C@H](NC(=O)N(C)Cc1cccnc1)C(C)C | 0.0016 µM | 5.7 µM | 338 µg/mL (≈ 425 µM) | > 100 µM
15 | CC(C)[C@H](NC(=O)N(C)Cc1nc2ccccc2[nH]1)C(=O)N[C@@H](Cc1ccccc1)[C@@H](O)[C@@H](O)[C@H](Cc1ccccc1)NC(=O)[C@H](NC(=O)N(C)Cc1nc2ccccc2[nH]1)C(C)C | < 0.001 µM | 5 µM | 12 µg/mL (≈ 13.7 µM) | 55 µM
16 | CC(C)[C@H](NC(=O)N(C)Cc1cccnc1)C(=O)N[C@@H](Cc1ccccc1)[C@@H](O)[C@H](O)[C@H](Cc1ccccc1)NC(=O)[C@H](NC(=O)N(C)Cc1cccnc1)C(C)C | < 0.001 µM | 1.7 µM | 153 µg/mL (≈ 192 µM) | > 100 µM

The next lines start with results.

Row | IC50 [2] | EC50 [3] | solubility [4] | Structure (SMILES) | CC50 [1]
17 | < 0.001 µM | 0.07 µM | – | CC(C)[C@H](NC(=O)OCc1ccccc1)C(=O)N[C@@H](Cc1ccccc1)[C@H](O)[C@H](O)[C@H](Cc1ccccc1)NC(=O)[C@H](NC(=O)OCc1ccccc1)C(C)C | > 100 µM
18 | < 0.001 µM | 0.48 µM | 420 µg/mL (≈ 528 µM) | CC(C)[C@H](NC(=O)N(C)Cc1ccccn1)C(=O)N[C@@H](Cc1ccccc1)[C@H](O)[C@@H](O)[C@H](Cc1ccccc1)NC(=O)[C@H](NC(=O)N(C)Cc1cccnc1)C(C)C | > 100 µM
19 | < 0.001 µM | 0.45 µM | 5.4 µg/mL (≈ 7.02 µM) | CC(C)[C@H](NC(=O)OCc1ccccn1)C(=O)N[C@@H](Cc1ccccc1)[C@@H](O)[C@@H](O)[C@H](Cc1ccccc1)NC(=O)[C@H](NC(=O)OCc1ccccn1)C(C)C | > 100 µM
20 | < 0.001 µM | 0.23 µM | 0.21 µg/mL (≈ 0.273 µM) | CC(C)[C@H](NC(=O)OCc1ccccn1)C(=O)N[C@@H](Cc1ccccc1)[C@H](O)[C@H](O)[C@H](Cc1ccccc1)NC(=O)[C@H](NC(=O)OCc1ccccn1)C(C)C | > 100 µM
21 | < 0.001 µM | 0.07 µM | – | CC(C)[C@H](NC(=O)c1cc2ccccc2[nH]1)C(=O)N[C@@H](Cc1ccccc1)[C@@H](O)[C@@H](O)[C@H](Cc1ccccc1)NC(=O)[C@H](NC(=O)c1cc2ccccc2[nH]1)C(C)C | 49 µM
22 | < 0.001 µM | 0.11 µM | < 0.03 µg/mL | CC(C)[C@H](NC(=O)OCc1ccccc1)C(=O)N[C@@H](Cc1ccccc1)[C@@H](O)[C@@H](O)[C@H](Cc1ccccc1)NC(=O)[C@H](NC(=O)OCc1ccccc1)C(C)C | > 100 µM
23 | < 0.001 µM | 0.44 µM | 31 µg/mL (≈ 40.3 µM) | CC(C)[C@H](NC(=O)OCc1cccnc1)C(=O)N[C@@H](Cc1ccccc1)[C@@H](O)[C@@H](O)[C@H](Cc1ccccc1)NC(=O)[C@H](NC(=O)OCc1cccnc1)C(C)C | > 100 µM
24 | < 0.001 µM | – | 0.5 µg/mL (≈ 0.65 µM) | CC(C)[C@H](NC(=O)OCc1cccnc1)C(=O)N[C@@H](Cc1ccccc1)[C@@H](O)[C@H](O)[C@H](Cc1ccccc1)NC(=O)[C@H](NC(=O)OCc1cccnc1)C(C)C | –
25 | < 0.001 µM | – | 0.41 µg/mL (≈ 0.533 µM) | CC(C)[C@H](NC(=O)OCc1cccnc1)C(=O)N[C@@H](Cc1ccccc1)[C@H](O)[C@H](O)[C@H](Cc1ccccc1)NC(=O)[C@H](NC(=O)OCc1cccnc1)C(C)C | –
26 | – | – | > 0.03 µg/mL | CC(C)[C@H](NC(=O)OCc1ccccc1)C(=O)N[C@@H](Cc1ccccc1)[C@@H](O)[C@H](Cc1ccccc1)NC(=O)[C@H](NC(=O)OCc1ccccc1)C(C)C | > 100 µM
27 | < 0.001 µM | 0.09 µM | – | CC(C)[C@H](NC(=O)OCc1ccccc1)C(=O)N[C@@H](Cc1ccccc1)[C@@H](O)[C@H](O)[C@H](Cc1ccccc1)NC(=O)[C@H](NC(=O)OCc1ccccc1)C(C)C | > 100 µM
